B1: tRNA (parent)
chain: GUUCCGUUGGCGUAAUGGUAACGCGUCUCCCUCCUAAGGAGAAGACUGCGGGUUCGAGUCCCGUACGGAACG

The results in this text go back to the RNAGym collection of RNA variant scans (doi:10.1126/science.aae0568).

Variants at the floor of the assay were thinned out.

In the data set the parent is B1. Briefly: yeast fitness relative to wild type (ratio to wild type); higher = fitter; tRNA-Arg(CCU), competitive growth, 37 C, YPD. Put shortly:
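For this measurement, the tRNA-Arg(CCU) gene was varied by chemical synthesis at a 3% per-site mutation rate across 69 sites, and each variant was placed at the native genomic locus in Saccharomyces cerevisiae. The pooled strains went through a 24-hour competition in YPD at 37°C in six parallel replicates, with amplicons from start and end populations read by 100-nucleotide paired-end sequencing. Darwinian fitness relative to wild type followed from the change in each genotype's frequency. Genotypes needed ≥ 100 starting reads, and estimates < 0.5 were set to 0.5.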
As for A37G A40G C49U, the yeast fitness turned out to be 0.501.

Consider C29G C33G U35G G44A A57G C66U A69U, for which the yeast fitness was not above 0.5.

G25C C29G: the yeast fitness was 0.703.

As to U7C G10A C30G A37C, the yeast fitness turned out to be 0.554.

Take C31A U35A C55G G58C: the yeast fitness was not above 0.5.

Regarding G6A U28C C61U, the yeast fitness was determined as 0.628.

Consider G17A C22A C31A C33A C49A, for which the yeast fitness is 0.573.

Turning to U3A A14U G41C G67C, the yeast fitness is not above 0.5.

U3A U7C C11U U13C C31A: the yeast fitness was not above 0.5.

In the case of C34U C66A, the yeast fitness was not above 0.5.

G9C U26C: the yeast fitness stood at 0.612.

Take A37U A40C: the yeast fitness was 0.776.

On to A43G A57C, for which the yeast fitness was 0.525.

With A40C C46U C55G A70U, the yeast fitness is 0.503.

Take G50A C60U: the yeast fitness was 0.819.

Consider U13A C24U C55G, for which the yeast fitness was found to be 0.537.

Turning to G9A C24G, the yeast fitness came to 0.594.

Turning to G23C A36U G52C, the yeast fitness was not above 0.5.

With U7C A14G U19G C29G C49A G52C, the yeast fitness is not above 0.5.

C11U G51C: the yeast fitness was 0.718.

Take C4G G10C G12C A21C G48C A57G G68C: the yeast fitness came to 0.519.

As for G18A C29U, the yeast fitness came to 0.813.

For the variant A20C A37G A45C, the yeast fitness was not above 0.5.

As for C4G A21U G41C U53C A65C, the yeast fitness amounted to 0.535.

As for U2A C5G U64A, the yeast fitness is not above 0.5.

Take G6A A15C U16A A21G U26A C30U C61A A69U: the yeast fitness is not above 0.5.

Consider A65U, for which the yeast fitness was 0.993.

On to C11G C30U A37U, for which the yeast fitness is not above 0.5.

For U2G C29G C33G, the yeast fitness is not above 0.5.

As to C46U G52A U59C, the yeast fitness is 0.631.

For U16A A37U, the yeast fitness was determined as 0.739.

With G18C G23A G25C A37G A43C C55G G63A G68A, the yeast fitness was not above 0.5.

Turning to C24A U35G G52A U64A, the yeast fitness was determined as 0.514.

For the variant A15G U28C C30U U59A A70C, the yeast fitness was not above 0.5.

As for U35A C60G C62G G68A, the yeast fitness is not above 0.5.

Take C27G C34U C49U C66G: the yeast fitness was not above 0.5.

On to C31G G44C, for which the yeast fitness stood at 0.931.

For the variant G25A A43C G63C G67A, the yeast fitness was not above 0.5.

Consider C11U C27G G39C, for which the yeast fitness was not above 0.5.

As for U7A U64C, the yeast fitness was 0.829.

In the case of C30U G50C, the yeast fitness stood at 0.69.

C24G A37G C55U: the yeast fitness was not above 0.5.

Regarding U8C A14C C33A C46A, the yeast fitness was not above 0.5.

For the variant C4A U7C A21C C22U G50C A70U, the yeast fitness was not above 0.5.

Take C5G C31A A45U: the yeast fitness stood at 0.584.

On to C4U A21C C27G A43C G48A C66A, for which the yeast fitness was not above 0.5.

In the case of U7G C22A, the yeast fitness was determined as 0.653.

As for G67C A69G, the yeast fitness was determined as 0.977.

Turning to G9C A15C C34G, the yeast fitness was not above 0.5.

With A21G C60G A70C, the yeast fitness was determined as 0.579.

For the variant C30U U54A, the yeast fitness came to 0.561.

As to A14C C22G G25C G44A C61G, the yeast fitness is 0.543.

As for U8C A42U, the yeast fitness worked out at 0.791.

C22A U35A: the yeast fitness was found to be 0.603.

On to C4G A15U C33A G68C, for which the yeast fitness is not above 0.5.

Consider U32C C49U A65C, for which the yeast fitness was found to be 0.793.

Regarding C22G C49U A57C, the yeast fitness amounted to 0.594.

As to A14C C30U A37C C62A, the yeast fitness turned out to be 0.693.

With C11U U19A G41A C60G A65G, the yeast fitness was not above 0.5.

On to C4U C22G C29G C31A A69C, for which the yeast fitness was not above 0.5.

In the case of A20G C31A G68A, the yeast fitness was determined as 0.575.

For the variant A20C G48A, the yeast fitness was found to be 0.908.

Consider C24G A45U, for which the yeast fitness is 0.557.

With C11A A20G C46U G50C C60A A70C, the yeast fitness worked out at 0.632.

As for C5A C11A C24U U26C C29U C31G, the yeast fitness was not above 0.5.

Turning to C5U C24U C55U, the yeast fitness was 0.711.

For G9A A21C C27A A37G A45C, the yeast fitness was not above 0.5.

As for C4A U7G G12C, the yeast fitness worked out at 0.549.

As for C5A C61G A70G, the yeast fitness is 0.585.

On to A21C A36C U47A C62G, for which the yeast fitness is not above 0.5.

C5U C22U A37C G48U C55A: the yeast fitness is not above 0.5.

Turning to C5U A45C A70U, the yeast fitness came to 0.813.

In the case of G6C G44C A65G A70C, the yeast fitness was not above 0.5.

On to U32C, for which the yeast fitness is 0.966.

Consider C11A G39A C61U C62A, for which the yeast fitness worked out at 0.624.

Turning to C24G C30U G44C, the yeast fitness is not above 0.5.

G6A U16A A36C A37G G56C: the yeast fitness is not above 0.5.

On to C62G A69U, for which the yeast fitness worked out at 0.839.

For the variant U28C A42C, the yeast fitness amounted to 0.858.

On to C11U A21C A42C A69C, for which the yeast fitness is not above 0.5.

On to A15C A36U C49U A65C, for which the yeast fitness is not above 0.5.

As to C61U C66G, the yeast fitness was found to be 0.706.

Consider C11U A40U G67A, for which the yeast fitness was not above 0.5.

Turning to C24G C27U A40U U59C, the yeast fitness was not above 0.5.

Take C5G G58A: the yeast fitness came out at 0.957.

Turning to G12A U16C C27A U54A, the yeast fitness is not above 0.5.

On to C5U C11G C29G C46U, for which the yeast fitness was not above 0.5.

Turning to C5G G41C A45U, the yeast fitness stood at 0.583.

For the variant C5A U13A A20G A42C U59C, the yeast fitness was not above 0.5.

For the variant G6A C11A U16C U32G C49G C55A, the yeast fitness was not above 0.5.

C11G C27U A36U G48C C49U: the yeast fitness turned out to be 0.717.

For the variant C5A U28G C30G A40C A42U, the yeast fitness was not above 0.5.

In the case of A42U A43G G48C U53A A65U A70C, the yeast fitness is not above 0.5.

In the case of C11G A15G U26A U32A G38A A40C G52A, the yeast fitness is not above 0.5.

In the case of U35A A42C C46U C66U G67C, the yeast fitness is not above 0.5.

Take G10C U19G C62G: the yeast fitness was not above 0.5.

Turning to G18C A37U A40U U64C G67A, the yeast fitness is not above 0.5.

As to C31U A37G U47C G63A, the yeast fitness was not above 0.5.

U7A U8A G41A A70U: the yeast fitness was not above 0.5.

Take C5G G51C: the yeast fitness worked out at 0.761.

As for U28C G41C C49A C61U A70U, the yeast fitness is not above 0.5.

Take G6C G52C A57U: the yeast fitness was not above 0.5.

In the case of A14C G25C U47A G63C, the yeast fitness amounted to 0.678.

Consider G18C G48A C55A, for which the yeast fitness is not above 0.5.

For G9A G52A C61U A69C, the yeast fitness was not above 0.5.

For the variant U2G A36U C46G C62A A69C, the yeast fitness is not above 0.5.

For the variant U7A G63A, the yeast fitness amounted to 0.668.

As to A57U C66U G68C A69U, the yeast fitness is not above 0.5.

G63U: the yeast fitness amounted to 0.825.

In the case of C22G G41A G50U C62A G63C, the yeast fitness is not above 0.5.

C5U G6C C11A C31G A36C: the yeast fitness was not above 0.5.

For C4U A14G G48C, the yeast fitness worked out at 0.659.

With C30G G39C C55A, the yeast fitness is not above 0.5.

Take G39C A45G: the yeast fitness amounted to 0.661.

Consider C5U C31U G41A U64C, for which the yeast fitness was not above 0.5.

For C27A A45U C49U G67C, the yeast fitness was not above 0.5.

As to C4U C30U U54A, the yeast fitness is not above 0.5.

G25A U32A C46U A57U: the yeast fitness amounted to 0.609.

Take A43C G63A: the yeast fitness is 0.929.

With C5G U7C A20U A43G, the yeast fitness is not above 0.5.

Consider C30U G38C U64C A65G, for which the yeast fitness was not above 0.5.

For U54A A69U, the yeast fitness came out at 0.671.

In the case of U7G U28A, the yeast fitness turned out to be 0.704.

A37U C49U U64C: the yeast fitness stood at 0.545.

Turning to A36G U59C C61A C62U, the yeast fitness was not above 0.5.

Turning to G10C U47C, the yeast fitness was found to be 0.695.

Take G6C G23A C49U: the yeast fitness was not above 0.5.

As for U7A G10C C30G A36U, the yeast fitness was not above 0.5.

G9C C11A A15U C24G C33G G38C A43G C61G: the yeast fitness was not above 0.5.

As for C34G G41A A42C C66U, the yeast fitness is not above 0.5.

For the variant G6C G39C, the yeast fitness is 0.7.

Consider C29G G50A, for which the yeast fitness came to 0.605.

On to C5G A21U C29A U64C, for which the yeast fitness is not above 0.5.

In the case of A37G C55U, the yeast fitness stood at 0.519.

Regarding U32C C33U C62U A65G, the yeast fitness was 0.58.

For the variant G23C U26C, the yeast fitness was determined as 0.624.

Take C22U C31G G48C: the yeast fitness was not above 0.5.

For A20U G52A, the yeast fitness came out at 0.759.

In the case of C4U C11U C22G A45U, the yeast fitness was not above 0.5.

For U35A A36U G39A, the yeast fitness came to 0.567.

In the case of C22A G23A A37G A69U, the yeast fitness is not above 0.5.

As to C5U A20C A36G, the yeast fitness stood at 0.632.

With U26C G41C, the yeast fitness was found to be 0.947.

On to C4G G17A A43U C60A, for which the yeast fitness is not above 0.5.

As to U19C C27U C29G C34A A42C G58A A65G, the yeast fitness was not above 0.5.

On to U2A C11G A57U C66U, for which the yeast fitness turned out to be 0.588.

Regarding C4A G12A C31U U59A G63A, the yeast fitness is not above 0.5.

C11A G23U A36U: the yeast fitness was not above 0.5.

For G12C U19A C27G A65C G68A, the yeast fitness was not above 0.5.

Consider C4G U8C C22G A42C C49U A57C, for which the yeast fitness amounted to 0.676.

For the variant C4U U8A A36C C61U, the yeast fitness is not above 0.5.

As for U13A C49U, the yeast fitness turned out to be 1.02.

A40U A42G G63A: the yeast fitness turned out to be 0.511.

With A15G G38A A40C G50A U54A, the yeast fitness was not above 0.5.

For U3C U32A, the yeast fitness is 0.817.

Take C34G A57G: the yeast fitness stood at 0.568.

For the variant G6A C29G U35G C61U, the yeast fitness is not above 0.5.

With U2A G9A G23A C29G, the yeast fitness was not above 0.5.

In the case of A15U G52A C61G, the yeast fitness was found to be 0.596.

On to G18A C24A C31A, for which the yeast fitness is not above 0.5.

As to A14U A20G C30G A42C, the yeast fitness was not above 0.5.

For the variant G10C C29G A40U C49G, the yeast fitness is not above 0.5.

In the case of C4U C27U A45C G48A G56C, the yeast fitness was determined as 0.612.

Take G10C A36C: the yeast fitness is 0.712.

As for U35A C46A C49G G52A, the yeast fitness was determined as 0.572.

For the variant U13G C24U A36G U47C G50A, the yeast fitness came to 0.518.

Take A14C A40G: the yeast fitness was 0.596.
